Here are results for 23 compounds from PubChem BioAssay.

Assay [1] in a line: OD615 S. cerevisiae growth inhibition, permissive medium, pilot counter-assay, permissive growth control for S. cerevisiae lifespan shortening project (AID 705;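 active means growth inhibition above 25% in both replicates, a cutoff set 3 SD above the mean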). Conditions: OD615, 24 h, at 10 µM, stronger effect = higher value. Summed up: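 Material: engineered DeaD yeast; compound dosing: one dose 10 µM, DMSO 0.25% final; measure: yeast growth inhibition indicated by reduced 24 h OD615; detection: OD615 turbidity read; incubation: cells pre-grown 4 h, then 24 h compound exposure, 30 °C humidified; medium: permissive synthetic complete medium with raffinose and galactose carbon sources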

Assay [2] in a line: Restrictive medium S. cerevisiae growth inhibition, OD615, pilot screen of yeast lifespan reduction project, restrictive growth control (AID 706;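 active means growth inhibition above a set limit, 3 SD over mean compound inhibition, in both replicates, cut at about 43% in these data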;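 further: modified DeaD lifespan yeast strain shifted to restrictive glucose medium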). Particulars: OD615, 48 h, at 10 µM, stronger effect = higher value. Summed up: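 material = engineered S. cerevisiae DeaD strain | medium = glucose-based CSMM-D restrictive medium | times = 4 h pre-incubation, 48 h exposure at 30 °C | technique = OD615 absorbance reading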

Assay [3] can be described thus: viability gain of MRP-1-high H69AR cells under doxorubicin, pilot screen, MRP-1 activator project, CellTiter-Glo, duplicate (AID 807;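 active means viability increase at or above a cutoff of the median across tested compounds plus 3 SD, cut at about 8.5% in these data, passing the limit was not always enough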;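 further: compound pretreatment 18-22 h then 72 h combined with doxorubicin; 0% = doxorubicin alone and 100% = vehicle without doxorubicin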). Particulars: H69AR viability with doxorubicin, CellTiter-Glo luminescence; at 10 µM; stronger effect = higher value.
Assay [4] is described as follows: growth suppression of beta-catenin knockout HCT116, pilot screen, human colon tumor cells (AID 823;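 active means cell viability at or below a set limit in both duplicate runs, the limit being the all-compound median minus 4 SD, cut at about 23% in these data, passing the limit was not always enough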;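 further: 0% = wells killed by 20 µM Hyamine and 100% = untreated DMSO cell wells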). Particulars: CellTiter-Glo, 60 h, at 10 µM, stronger effect = lower value.
Assay [5] can be described thus: growth suppression of PTEN-deleted HCT116, pilot screen, cell-based, HCT116 clonal line, CellTiter-Glo (AID 824;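 active means viability at or below 27.92% in each of two runs, the all-compound median minus 4 SD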;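 further: 0% = 20 µM Hyamine control and 100% = vehicle cell control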). Particulars: 60 h, at 10 µM, stronger effect = lower value.
Assay [6] can be described thus: inhibitors of the yeast RAM network, pilot screen, dse1pr::URA3 reporter, 5-FOA selection (AID 869).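 Further: 0% = DMSO wells with no growth and 100% = 10 µM 1-NA-PP1 with full growth; RAM network block rescues cells from 5-FOA so hits raise OD615 growth.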 Particulars: S. cerevisiae dse1pr::URA3 5-FOA growth, OD615, 2 d; at 10 µM; stronger effect = higher value; strain carries analog-sensitive mutant Cbk1 kinase.
Assay [7] in a line: RAM signaling pathway blockade in yeast – S. cerevisiae, Pdr1DBD-CYC8 efflux-inhibited sensitized strain, primary screen (AID 1298;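 active means RAM network inhibition above 8.4% in each of two replicates, 3 SD over the compound average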;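 further: 0% = DMSO untreated cells without growth and 100% = 10 µM 1-NA-PP1 full growth; higher means more yeast growth rescued from 5-FOA killing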). Conditions: S. cerevisiae cbk1-as DSE1-URA3 strain, 5-FOA growth OD615, 2 d; at 50 µM; stronger effect = higher value.

A number with no mark means an inactive call. Results filed as inconclusive are left out. The source made the active and inactive calls.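 How the source made its calls, unless noted: active means inhibition over a set limit, the all-compound mean plus 3 SD, in both replicate runs; inconclusive means over that limit in just one replicate run; inactive means at or under that limit in both runs.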

Take `Cc1nnc(NC(=O)CCCCCN2C(=O)C3C4C=CC(C4)C3C2=O)s1` (stereo unspecified): the growth inhibition in assay [1] is -10.6%; in assay [2] it was -1.29%. In addition, the viability increase in assay [3] was 1.66%. Besides, the viability in assay [4] is 96.7%; in assay [5] it was 102%. For the same compound, the inhibition in assay [6] was -0.595%. The RAM network inhibition in assay [7] was 3.05%.
In the case of `Cc1ccc(CNC(=O)C2CCCN(c3nc4ccccc4o3)C2)cc1` (stereo unspecified), the growth inhibition is -20.4% in assay [1] and -13.5% in assay [2]. In addition, the viability increase in assay [3] is 1.29%. Also, the viability in assay [4] was 101%; in assay [5], 98.9%. In addition, in assay [6], the inhibition was 0.85%. For the same compound, the RAM network inhibition in assay [7] is 5.43%.
Regarding `Cc1nn(Cc2ccccc2)c(N)c1C#N`, the growth inhibition is -2.69% in assay [1] and 1.22% in assay [2]. In addition, in assay [3], the viability increase is 0.68%. For the same compound, the viability was 107% in assay [4] and 98.3% in assay [5]. For the same compound, the inhibition in assay [6] was 1.58%. Further, the RAM network inhibition in assay [7] was 5.62%.
For the compound `COc1ccc(-c2cc3ccccc3n2CC(O)CN2CCN(CCO)CC2)cc1` (stereo unspecified), the growth inhibition is -6.33% in assay [1] and -2.77% in assay [2]. Moreover, in assay [3], the viability increase is -3.91%. The viability in assay [4] was 80.3%; in assay [5] it was 86%. Besides, the inhibition in assay [6] was 0.72%. Also, the RAM network inhibition in assay [7] was 4.23%.
As to `COc1cccc2c(=O)c(C/C=C(/C)Cl)c(C)[nH]c12`, the growth inhibition in assay [1] was -2.8%; in assay [2], 5.71%. Besides, in assay [3], the viability increase was -2.38%. Further, the viability is 97.5% in assay [4] and 91.6% in assay [5]. In addition, the inhibition in assay [6] was 0.075%. Further, the RAM network inhibition in assay [7] was -0.16%.
For the compound `O=C(CSc1nnc(COc2ccccc2)o1)Nc1nccs1`, the growth inhibition is 6.56% in assay [1] and 4.11% in assay [2]. Also, the viability increase in assay [3] was -2.31%. Further, the values for the viability in assay [4] and in assay [5] were 95.6% and 96.4%, respectively. Moreover, the inhibition in assay [6] was 1.78%. Moreover, the RAM network inhibition in assay [7] was 3.24%.
For `CCOCCCNC(=O)c1cc2c(=O)n3cccc(C)c3nc2n1C`, the growth inhibition in assay [1] is -19.1%; in assay [2], -15.2%. The viability increase in assay [3] is -5.27%. Moreover, the viability in assay [4] was 19% (active); in assay [5], 24.4% (active). Also, the inhibition in assay [6] is 2.11%. Further, in assay [7], the RAM network inhibition is 2.32%.
`Cc1ccc(C)c(S(=O)(=O)Nc2ccc(O)cc2)c1`: the growth inhibition was -9.59% in assay [1] and 11.7% in assay [2]. The viability increase in assay [3] is -2.63%. Moreover, the viability in assay [4] was 101%; in assay [5], 97%. Also, the inhibition in assay [6] was 1.44%. Also, in assay [7], the RAM network inhibition was 2.77%.
With `O=S(=O)(NCCc1csc(-c2cccnc2)n1)c1cccs1`, the growth inhibition in assay [1] is 1.37%; in assay [2] it was -2.33%. Also, in assay [3], the viability increase is -1.11%. In addition, the viability is 104% in assay [4] and 96.8% in assay [5]. The inhibition in assay [6] was 1.42%. The RAM network inhibition in assay [7] was 0.73%.
For the compound `c1ccc(-c2nnc(SCc3nc4ccccc4[nH]3)n2Cc2ccco2)nc1`, the growth inhibition in assay [1] was -0.44%; in assay [2], 10.8%. The viability increase in assay [3] is -1.33%. Moreover, the viability in assay [4] is 90.3%; in assay [5], 91%. The inhibition in assay [6] is 0.04%. Moreover, the RAM network inhibition in assay [7] was -0.6%.
On to `CCN(CC)CCNC(=O)Cn1cnc2sc(C)c(S(=O)(=O)N3CCOCC3)c2c1=O`, for which the growth inhibition was 6.37% in assay [1] and 4.68% in assay [2]. Moreover, in assay [3], the viability increase is -1.11%. Further, the results for the viability in assay [4] and in assay [5] were 99% and 99.3%, respectively. In assay [6], the inhibition is 0.39%. For the same compound, the RAM network inhibition in assay [7] was 6.22%.
In the case of `COc1cc2c(cc1OC)C(C(=O)NC1CC1)C1c3ccccc3CCN1C2=O` (stereo unspecified), the growth inhibition was -17.8% in assay [1] and -13.4% in assay [2]. Moreover, the viability increase in assay [3] is -1.28%. Further, the viability in assay [4] was 95.8%; in assay [5] it was 97.3%. Moreover, the inhibition in assay [6] is 0.58%. Also, in assay [7], the RAM network inhibition is 0.1%.
Consider `CCC(=O)Nc1cccc(NC(=O)c2cc3ccccc3o2)c1`, for which the growth inhibition in assay [1] is -10.9%; in assay [2], -9.17%. For the same compound, in assay [3], the viability increase is -1.82%. For the same compound, the values for the viability in assay [4] and in assay [5] were 93.8% and 90.2%, respectively. In addition, the inhibition in assay [6] was 1.2%. Further, in assay [7], the RAM network inhibition is 5.21%.
Take `CCOC(=O)C(C)Sc1nc2c(c(=O)[nH]c(=O)n2C)n1Cc1ccc(Cl)cc1` (stereo unspecified): the growth inhibition was -3.52% in assay [1] and 1.73% in assay [2]. Moreover, the viability increase in assay [3] is -4.04%. Also, the viability in assay [4] is 92.6%; in assay [5], 91.6%. Further, the inhibition in assay [6] is -0.265%. For the same compound, in assay [7], the RAM network inhibition is 2.79%.
On to `CCOC(=O)COC(=O)c1ccc(O)cc1`, for which the growth inhibition is -4.13% in assay [1] and -13.5% in assay [2]. In addition, in assay [3], the viability increase is -0.28%. For the same compound, the viability in assay [4] is 93%; in assay [5], 97.8%. Moreover, in assay [6], the inhibition was 1.47%. The RAM network inhibition in assay [7] was 0.37%.
`CCNc1nc2c(c(=O)[nH]c(=O)n2C)n1CC(C)C`: the growth inhibition was -5.42% in assay [1] and -2.34% in assay [2]. Also, in assay [3], the viability increase was -2.15%. Besides, the figures for the viability in assay [4] and in assay [5] were 106% and 100%, respectively. Also, the inhibition in assay [6] is 0.05%. Moreover, the RAM network inhibition in assay [7] was 2.92%.
As to `COC(=O)c1ccc(C2c3c(oc4cc(C)c(C)cc4c3=O)C(=O)N2CCCN(C)C)cc1` (stereo unspecified), the growth inhibition in assay [1] was -7.92%; in assay [2], -7.88%. Besides, the viability increase in assay [3] was -2.2%. Moreover, the viability in assay [4] was 93.8%; in assay [5] it was 87.7%. Also, the inhibition in assay [6] was 0.34%. Further, in assay [7], the RAM network inhibition is 3.78%.
As for `CC(C)n1c(SCCCc2ccccc2)nc2c1c(=O)[nH]c(=O)n2C`, the figures for the growth inhibition in assay [1] and in assay [2] were -6.04% and 4.52%, respectively. Further, the viability increase in assay [3] is -0.9%. The viability is 92.2% in assay [4] and 87.5% in assay [5]. The inhibition in assay [6] was 1.95%. The RAM network inhibition in assay [7] is 8.85%.
In the case of `CC1(C)CC2(CC(C)(C)N1)OC(=O)N1CCc3ccccc3C12C` (stereo unspecified), the growth inhibition in assay [1] was -4.17%; in assay [2] it was -7.5%. Besides, the viability increase in assay [3] is -1.65%. Besides, the results for the viability in assay [4] and in assay [5] were 106% and 97.9%, respectively. For the same compound, the inhibition in assay [6] was 2.3%. For the same compound, in assay [7], the RAM network inhibition is 6.97%.
As for `CC1=C(C(=O)OC(C)C)C(c2c[nH]c3ccccc23)n2ncnc2N1` (stereo unspecified), the growth inhibition in assay [1] was -5.16%; in assay [2], -3.17%. For the same compound, the viability increase in assay [3] is -1.69%. In addition, the figures for the viability in assay [4] and in assay [5] were 105% and 97.1%, respectively. The inhibition in assay [6] was 2.2%. Further, the RAM network inhibition in assay [7] is -0.16%.
On to `CCCCNC(=O)c1ccc(CS(=O)(=O)c2ccc(OC)cc2)o1`, for which the growth inhibition in assay [1] is -14.2%; in assay [2], -23%. For the same compound, in assay [3], the viability increase was -0.64%. Also, the figures for the viability in assay [4] and in assay [5] were 107% and 97.8%, respectively. The inhibition in assay [6] was 0.45%. In addition, the RAM network inhibition in assay [7] is 2.18%.
Consider `COc1ccc(Nc2oc(COc3ccccc3F)nc2C#N)cc1`, for which the growth inhibition in assay [1] was -10.6%; in assay [2], 11.6%. Also, in assay [3], the viability increase is -7.35%. In addition, the viability in assay [4] was 51.3%; in assay [5], 53.3%. Moreover, the inhibition in assay [6] is 2.25%. For the same compound, the RAM network inhibition in assay [7] is 3.24%.
For the compound `CC(=O)C1=C(C)NC(SCC(N)=O)=C(C#N)C1c1cccnc1` (stereo unspecified), the growth inhibition in assay [1] was 6.58%; in assay [2], 20.8%. In addition, the viability increase in assay [3] was 1.67%. For the same compound, the viability in assay [4] was 104%; in assay [5], 101%. In assay [6], the inhibition is 1.12%. Moreover, the RAM network inhibition in assay [7] was 1.65%.
